Measurements reported in ChEMBL document CHEMBL4251593, “Nontoxic combretafuranone analogues with high in vitro antibacterial activity” (Eur J Med Chem, 2018).
Values after ≈ are worked out from the molar mass of the structure shown.

Legend:
[1] = tested on: TERT-RPE1; assay: Cytotoxicity against human RPE1 cells assessed as reduction in cell viability after 48 hrs by ATPlite-based luminescent assay; settings: RPE-1, 48 h
In short: (§1)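 Cells were grown […] with 10% FBS, glutamax, NEAA and pen/strep at 37 °C, 5% CO2. Media were DMEM for RPE-1, HepG2 and BJ (BJ plus 10 ng/ml bFGF), F-12K for PC3, and IMDM for K562/HL-60. Cells were seeded at 500 per well and dosed from DMSO at 12 concentrations, 40 µM to 1 nM, in triplicate. After 48 h, intracellular ATP was read by luminescence. ED50 was obtained by variable-slope nonlinear regression.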

[2] = tested on: BJ; assay: Cytotoxicity against human BJ cells assessed as reduction in cell viability after 48 hrs by ATPlite-based luminescent assay; in short: as §1
[3] = tested on: K562; assay: Cytotoxicity against human K562 cells assessed as reduction in cell viability after 48 hrs by ATPlite-based luminescent assay; settings: K562, 48 h; in short: as §1
[4] = tested on: HL-60; assay: Cytotoxicity against human HL60 cells assessed as reduction in cell viability after 48 hrs by ATPlite-based luminescent assay; settings: HL-60, 48 h; in short: as §1
[5] = tested on: PC-3; assay: Cytotoxicity against human PC3 cells assessed as reduction in cell viability after 48 hrs by ATPlite-based luminescent assay; settings: PC-3, 48 h; in short: as §1
[6] = tested on: MCF7; assay: Cytotoxicity against human MCF7 cells assessed as reduction in cell viability after 48 hrs by ATPlite-based luminescent assay; settings: MCF7, 48 h
[7] = tested on: HepG2; assay: Cytotoxicity against human HepG2 cells assessed as reduction in cell viability after 48 hrs by ATPlite-based luminescent assay; settings: HepG2, 48 h; in short: as §1
[8] = tested on: TERT-RPE1; assay: Induction of apoptosis in human RPE1 cells assessed as caspase 3/7 activity after 24 hrs by caspase-glo luminescent assay; type: cell-based; settings: RPE-1, 24 h
In short: (§2)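 Cells were seeded at 500 per well in their growth media and exposed to 12 concentrations from 40 µM to 1 nM, delivered from DMSO, in triplicate. After 24 h, caspase-3/7 activity was read by Caspase-Glo luminescence. Data were normalized and ED50 was fitted by variable-slope nonlinear regression.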

[9] = tested on: K562; assay: Induction of apoptosis in human K562 cells assessed as caspase 3/7 activity after 24 hrs by caspase-glo luminescent assay; type: cell-based; settings: K562, 24 h; in short: as §2
[10] = tested on: HL-60; assay: Induction of apoptosis in human HL60 cells assessed as caspase 3/7 activity after 24 hrs by caspase-glo luminescent assay; type: cell-based; settings: HL-60, 24 h; in short: as §2
[11] = tested on: PC-3; assay: Induction of apoptosis in human PC3 cells assessed as caspase 3/7 activity after 24 hrs by caspase-glo luminescent assay; type: cell-based; settings: PC-3, 24 h; in short: as §2
[12] = tested on: HepG2; assay: Induction of apoptosis in human HepG2 cells assessed as caspase 3/7 activity after 24 hrs by caspase-glo luminescent assay; type: cell-based; settings: HepG2, 24 h; in short: as §2
[13] = tested on: Escherichia coli; assay: Antibacterial activity against Escherichia coli ATCC 8739 after 24 hrs by microdilution assay; type: functional; settings: ATCC 8739, 24 h
In short: (§3)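 Broth microdilution in Mueller-Hinton medium buffered to pH 7.4 (±0.2), with DMSO as diluent at no more than 2% final. Compounds were tested as 2-fold serial dilutions from 2000 to 0.488 µmol/l. The inoculum was 0.5 McFarland (1.5×10^8 cfu/ml). Plates were held at 37 °C and read visually at 24 and 48 h. MIC was taken as 95% growth inhibition versus control, determined twice in duplicate.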

[14] = tested on: Pseudomonas aeruginosa; assay: Antibacterial activity against Pseudomonas aeruginosa ATCC 9027 after 24 hrs by microdilution assay; type: functional; settings: ATCC 9027, 24 h; in short: as §3
[15] = tested on: Escherichia coli; assay: Antibacterial activity against Escherichia coli ATCC 8739 after 48 hrs by microdilution assay; type: functional; settings: ATCC 8739, 48 h; in short: as §3
[16] = tested on: Pseudomonas aeruginosa; assay: Antibacterial activity against Pseudomonas aeruginosa ATCC 9027 after 48 hrs by microdilution assay; type: functional; settings: ATCC 9027, 48 h; in short: as §3

Structure (SMILES)	IC50 [1] [µM]	IC50 [2] [µM]	IC50 [3] [µM]	IC50 [4] [µM]	IC50 [5] [µM]	IC50 [6] [µM]	IC50 [7] [µM]	IC50 [8] [µM]	IC50 [9] [µM]	IC50 [10] [µM]	IC50 [11] [µM]	IC50 [12] [µM]	MIC95 [13] [µM]	MIC95 [14] [µM]	MIC95 [15] [µM]	MIC95 [16] [µM]
O=C1OCC(c2ccc(O)cc2)=C1c1ccc(Br)cc1	> 40	> 40	> 40	> 40	> 40	> 40	> 40	> 40	> 40	> 40	> 40	> 40				
Cc1ccc(C2=C(c3ccccc3Cl)C(=O)OC2)cc1	2.09	> 40	0.78	1.04	> 40	> 40	> 40	13.3	> 40	> 40	> 40	> 40				
O=C1OCC(c2ccc(Cl)cc2)=C1c1ccc(C(F)(F)F)cc1	14.9	> 40	> 40	> 40	> 40	12.3	> 40	> 40	> 40	> 40	> 40	> 40				
COc1cc(C2=C(c3ccc4c(c3)OCO4)C(=O)OC2)cc(OC)c1OC	> 40	> 40	> 40	> 40	> 40	> 40	> 40	> 40	> 40	> 40	> 40	> 40				
O=C(O)c1cn(C2CC2)c2cc(N3CCNCC3)c(F)cc2c1=O [CIPROFLOXACIN]													0.06 (≈ 0.0199 µg/mL)	3.9 (≈ 1.29 µg/mL)	0.06 (≈ 0.0199 µg/mL)	7.81 (≈ 2.59 µg/mL)
Cc1ccc(C2=C(c3ccc(Cl)cc3Cl)C(=O)OC2)cc1	0.91	> 40	0.19	0.27	> 40	23.9	> 40	10.1	> 40	0.44	> 40	> 40				
CC[C@@]1(O)C(=O)OCc2c1cc1n(c2=O)Cc2cc3ccccc3nc2-1 [CAMPTOTHECIN]	> 40	> 40	0.09	0.02	0.4	0.34	0.43	27.2	0.711	0.07	> 40	4.37				
